Measured values reported in ChEMBL document CHEMBL1143122, “Novel analogs of D-e-MAPP and B13. Part 1: synthesis and evaluation as potential anticancer agents” (Bioorg Med Chem, 2008).

Assays:
SF-539 = assay: Antiproliferative activity against human SF539 cells after 48 hrs; assay type: functional; conditions: SF-539, 48 h
Summary of the method: (§1)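 NCI 60-cell screen. Cells were grown in RPMI 1640 with 5% FBS and 2 mM L-glutamine, then plated at 5,000–40,000 cells/well according to doubling time and preincubated for 24 h at 37 °C in 5% CO2. Compounds were dissolved in DMSO at 400× the top final concentration and tested at five 10-fold dilutions from 10−4 to 10−8 M for 48 h. Growth was read spectrophotometrically; GI50 is 50% net protein reduction.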

RXF 393 = assay: Antiproliferative activity against human RXF393 cells after 48 hrs; assay type: functional; conditions: RXF 393, 48 h; summary of the method: as §1
NCI-H460 = assay: Antiproliferative activity against human NCI-H460 cells after 48 hrs; assay type: functional; conditions: NCI-H460, 48 h; summary of the method: as §1
SN12C = assay: Antiproliferative activity against human SN12C cells after 48 hrs; assay type: functional; summary of the method: as §1
HCC 2998 = assay: Antiproliferative activity against human HCC2998 cells after 48 hrs; assay type: functional; conditions: HCC 2998, 48 h; summary of the method: as §1
OVCAR-4 = assay: Antiproliferative activity against human OVCAR4 cells after 48 hrs; assay type: functional; conditions: OVCAR-4, 48 h; summary of the method: as §1
U-251 = assay: Antiproliferative activity against human U251 cells after 48 hrs; assay type: functional; conditions: U-251, 48 h
Summary of the method: (§2)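 NCI 60-cell-line screen. Lines grown in RPMI 1640 with 5% fetal bovine serum and 2 mM L-glutamine, plated at 5,000–40,000 cells/well according to doubling time, left 24 h at 37 °C in 5% CO2. Drug stocks in DMSO at 400-fold the top final concentration. Five 10-fold dilutions, 10−4 to 10−8 M, incubated 48 h. Growth read spectrophotometrically as net protein; GI50 taken as 50% reduction.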

A549 = assay: Antiproliferative activity against human A549 cells after 48 hrs; assay type: functional; conditions: A549, 48 h; summary of the method: as §1
NCI-H23 = assay: Antiproliferative activity against human NCI-H23 cells after 48 hrs; assay type: functional; conditions: NCI-H23, 48 h; summary of the method: as §1
IGROV-1 = assay: Antiproliferative activity against human IGROV1 cells after 48 hrs; assay type: functional; conditions: IGROV-1, 48 h; summary of the method: as §1
PC-3 = assay: Antiproliferative activity against human PC3 cells after 48 hrs; assay type: functional; conditions: PC-3, 48 h; summary of the method: as §1
MDA-MB-435 = assay: Antiproliferative activity against human MDA-MB-435 cells after 48 hrs; assay type: functional; conditions: Homo sapiens, MDA-MB-435, 48 h; summary of the method: as §1
[1] = Antiproliferative activity against human HL60(TB) cells after 48 hrs; assay type: functional, HL-60(TB); conditions: HL-60, 48 h
Summary of the method: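 NCI 60-line panel screen: cells grown in RPMI 1640 with 5% fetal bovine serum and 2 mM L-glutamine, plated at 5,000–40,000 cells/well by doubling time, and preincubated 24 h at 37 °C in 5% CO2. Drugs were solubilised in DMSO at 400-fold the final maximum and tested at five 10-fold dilutions from 10−4 to 10−8 M for 48 h. Net protein was read spectrophotometrically, and the concentration giving 50% reduction was reported as log10 GI50.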

HCT-116 = assay: Antiproliferative activity against human HCT116 cells after 48 hrs; assay type: functional; conditions: HCT-116, 48 h; summary of the method: as §1
M14 = assay: Antiproliferative activity against human M14 cells after 48 hrs; assay type: functional; conditions: M14, 48 h; summary of the method: as §1
NCI-H226 = assay: Antiproliferative activity against human NCI-H226 cells after 48 hrs; assay type: functional; conditions: NCI-H226, 48 h; summary of the method: as §1
OVCAR-8 = assay: Antiproliferative activity against human OVCAR8 cells after 48 hrs; assay type: functional; conditions: OVCAR-8, 48 h; summary of the method: as §1
MCF7 = assay: Antiproliferative activity against human MCF7 cells after 48 hrs; assay type: functional, cell-based; conditions: MCF7, 48 h
UO-31 = assay: Antiproliferative activity against human UO31 cells after 48 hrs; assay type: functional; conditions: UO-31, 48 h; summary of the method: as §2
OVCAR-5 = assay: Antiproliferative activity against human OVCAR5 cells after 48 hrs; assay type: functional; conditions: OVCAR-5, 48 h; summary of the method: as §1
SK-OV-3 = assay: Antiproliferative activity against human SKOV3 cells after 48 hrs; assay type: functional; conditions: SK-OV-3, 48 h; summary of the method: as §1
[2] = Antiproliferative activity against human NCI-ADR-RES cells after 48 hrs; assay type: functional; summary of the method: as §1
COLO 205 = assay: Antiproliferative activity against human COLO205 cells after 48 hrs; assay type: functional; conditions: COLO 205, 48 h; summary of the method: as §1
SF-268 = assay: Antiproliferative activity against human SF268 cells after 48 hrs; assay type: functional; conditions: SF-268, 48 h; summary of the method: as §1
OVCAR-3 = assay: Antiproliferative activity against human OVCAR-3 cells after 48 hrs; assay type: functional; conditions: OVCAR-3, 48 h; summary of the method: as §1
LOX IMVI = assay: Antiproliferative activity against human LOXIMVI cells after 48 hrs; assay type: functional; summary of the method: as §1
CCRF-CEM = assay: Antiproliferative activity against human CCRF-CEM cells after 48 hrs; assay type: functional; summary of the method: as §1
ACHN = assay: Antiproliferative activity against human ACHN cells after 48 hrs; assay type: functional; summary of the method: as §1
SNB-19 = assay: Antiproliferative activity against human SNB19 cells after 48 hrs; assay type: functional; conditions: SNB-19, 48 h; summary of the method: as §1
HCT-15 = assay: Antiproliferative activity against human HCT15 cells after 48 hrs; assay type: functional; conditions: Homo sapiens, HCT-15, 48 h; summary of the method: as §1
[3] = read-out: Log LC50 (the source's name) (converted)

`CCCCCCCCCCCCCCN[C@@H](CO)Cc1ccccc1` showed a GI50 (SF-539) of 1.7 µM, an LC50 (SF-539) of 6.76 µM and a TGI (SF-539; read-out: Log TGI (converted)) of 3.39 µM. For the same compound, the GI50 (RXF 393) was 1.7 µM, the CC50 (RXF 393; [3]) was 6.92 µM and the TGI (RXF 393; read-out: Log TGI (converted)) was 3.47 µM. For the same compound, the GI50 (NCI-H460) was 1.82 µM, the CC50 (NCI-H460; [3]) was 6.17 µM and the TGI (NCI-H460; read-out: Log TGI (converted)) was 3.39 µM. The GI50 (SN12C) was 1.86 µM, the LC50 (50% net cell kill) (SN12C) was 7.41 µM and the TGI (SN12C; read-out: Log TGI (converted)) was 3.72 µM. It also gave a GI50 (HCC 2998) of 2.24 µM, a CC50 (HCC 2998; [3]) of 6.17 µM and a TGI (HCC 2998; read-out: Log TGI (converted)) of 3.72 µM. It also gave a GI50 (OVCAR-4) of 1.91 µM, an LC50 (OVCAR-4) of 6.31 µM and a TGI (OVCAR-4; read-out: Log TGI (converted)) of 3.47 µM. The GI50 (U-251) was 1.74 µM, the TGI (U-251; read-out: Log TGI (converted)) was 3.24 µM and the GI50 (A549) was 2.04 µM. It also gave a CC50 (A549; [3]) of 26.3 µM, a TGI (A549; read-out: Log TGI (converted)) of 4.68 µM and a GI50 (NCI-H23) of 2.09 µM. For the same compound, the CC50 (NCI-H23; [3]) was 9.77 µM, the TGI (NCI-H23; read-out: Log TGI (converted)) was 4.47 µM and the GI50 (IGROV-1) was 1.91 µM. The TGI (IGROV-1; read-out: Log TGI (converted)) was 3.72 µM, the GI50 (PC-3) was 1.62 µM and the LC50 (PC-3) was 5.62 µM. For the same compound, the TGI (PC-3; read-out: Log TGI (converted)) was 2.82 µM, the GI50 (MDA-MB-435) was 1.74 µM and the LC50 (MDA-MB-435) was 5.62 µM. For the same compound, the TGI (MDA-MB-435; read-out: Log TGI (converted)) was 3.16 µM, the GI50 [1] was 1.78 µM and the LC50 [1] was 9.33 µM. The TGI ([1]; read-out: Log TGI (converted)) was 4.07 µM, the GI50 (HCT-116) was 2.04 µM and the LC50 (HCT-116) was 6.76 µM. For the same compound, the TGI (HCT-116; read-out: Log TGI (converted)) was 3.72 µM, the GI50 (M14) was 2.24 µM and the LC50 (M14) was 6.76 µM. For the same compound, the TGI (M14; read-out: Log TGI (converted)) was 3.89 µM, the GI50 (NCI-H226) was 1.91 µM and the TGI (NCI-H226; read-out: Log TGI (converted)) was 3.8 µM. For the same compound, the GI50 (OVCAR-8) was 1.91 µM, the TGI (OVCAR-8; read-out: Log TGI (converted)) was 3.8 µM and the GI50 (MCF7) was 1.74 µM. For the same compound, the LC50 (MCF7) was 6.03 µM, the TGI (MCF7; read-out: Log TGI (converted)) was 3.24 µM and the GI50 (UO-31) was 4.37 µM. For the same compound, the LC50 (UO-31) was > 100 µM, the TGI (UO-31; read-out: Log TGI (converted)) was 21.4 µM and the GI50 (OVCAR-5) was 2.4 µM. It also gave a CC50 (OVCAR-5; [3]) of 15.8 µM, a TGI (OVCAR-5; read-out: Log TGI (converted)) of 5.5 µM and a GI50 (SK-OV-3) of 2.19 µM. For the same compound, the CC50 (SK-OV-3; [3]) was 9.33 µM, the TGI (SK-OV-3; read-out: Log TGI (converted)) was 4.57 µM and the GI50 [2] was 1.86 µM. For the same compound, the LC50 [2] was 6.31 µM, the TGI ([2]; read-out: Log TGI (converted)) was 3.47 µM and the GI50 (COLO 205) was 1.66 µM. For the same compound, the CC50 (COLO 205; [3]) was 6.03 µM, the TGI (COLO 205; read-out: Log TGI (converted)) was 3.16 µM and the GI50 (SF-268) was 1.78 µM. It also gave an LC50 (SF-268) of 7.08 µM, a TGI (SF-268; read-out: Log TGI (converted)) of 3.55 µM and a GI50 (OVCAR-3) of 1.66 µM. The LC50 (OVCAR-3) was 5.5 µM, the TGI (OVCAR-3; read-out: Log TGI (converted)) was 3.02 µM and the GI50 (LOX IMVI) was 1.58 µM. The LC50 (LOX IMVI) was 5.75 µM, the TGI (LOX IMVI; read-out: Log TGI (converted)) was 3.02 µM and the GI50 (CCRF-CEM) was 1.74 µM. It also gave a CC50 (CCRF-CEM; [3]) of 7.76 µM, a TGI (CCRF-CEM; read-out: Log TGI (converted)) of 3.72 µM and a GI50 (ACHN) of 1.7 µM. For the same compound, the CC50 (ACHN; [3]) was 5.89 µM, the TGI (ACHN; read-out: Log TGI (converted)) was 3.16 µM and the GI50 (SNB-19) was 1.7 µM. It also gave a CC50 (SNB-19; [3]) of 5.89 µM, a TGI (SNB-19; read-out: Log TGI (converted)) of 3.16 µM and a GI50 (HCT-15) of 1.7 µM. For the same compound, the LC50 (HCT-15) was 5.89 µM and the TGI (HCT-15; read-out: Log TGI (converted)) was 3.16 µM.
